Test results: ChEMBL document CHEMBL4680123, “Synthesis of novel 3-halo-3-nitroflavanones and their activities as DNA methyltransferase inhibitors in cancer cells” (Eur J Med Chem, 2020)
Active and inactive are the calls of the source. No cut-off for these calls is given here.

How the values were obtained:
[1] = biological target: DNA (cytosine-5)-methyltransferase 3A (Homo sapiens) (UniProt Q9Y6K1); experiment: Inhibition of human DNMT3A catalytic domain expressed in Escherichia coli Rosetta-gamiTM 2(DE3) pLysS competent cells using biotinylated 6-FAM double strand DNA comprising unique CpG site […] incubated for 1 hrs by fluorescence based assay
[2] = biological target: DNA (cytosine-5)-methyltransferase 3A (Homo sapiens) (UniProt Q9Y6K1); experiment: Inhibition of human DNMT3A catalytic domain expressed in Escherichia coli Rosetta-gamiTM 2(DE3) pLysS competent cells using biotinylated 6-FAM double strand DNA comprising unique CpG site […] at 32 uM incubated for 1 hrs by fluorescence based assay
[3] = biological target: DNA (cytosine-5)-methyltransferase 3B (Homo sapiens) (UniProt Q9UBC3); experiment: Inhibition of human DNMT3B in human KG-1 cells expressing cmv-firefly luciferase assessed as increase in luminescence upto 10 uM incubated for 24 hrs by luciferase reporter gene assay relative to control; format: cell-based; settings: dose microM <=10, time 24.0 hrs
Outline: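 KG-1 cells stably carrying firefly luciferase (luc+) under a 50%-methylated CMV promoter, seeded at 20 000 cells/well. Treated 24 h with compound (3.2–10 µM) or DMSO. Luciferase quantified by One-Glo luminescence and expressed as fold induction over DMSO control. Mean of three experiments with standard error.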

[4] = Chemical stability of compound in DNMT3A-c enzyme buffer assessed as half life at 1 mM by HPLC analysis; format: physicochemical
Outline: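 Followed over 15 h by reverse-phase HPLC (H2O/acetonitrile gradient with 0.1% formic acid), detection at 250 nm. Remaining compound taken from HPLC peak area. Mean of at least two experiments.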

KG-1 = experiment: Cytotoxicity against human KG-1 cells assessed as reduction in cell viability measured after 72 hrs by APTlite one step luminescence assay; format: functional, cell-based; settings: KG-1, 72 h
[5] = biological target: DNA (cytosine-5)-methyltransferase 3B (Homo sapiens) (UniProt Q9UBC3); experiment: Inhibition of human DNMT3B in human KG-1 cells expressing cmv-firefly luciferase assessed as increase in luminescence incubated for 24 hrs by luciferase reporter gene assay relative to control; format: cell-based; settings: dose 3.2-10 µM
Outline: (§1)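 KG-1 cells stably carrying firefly luciferase under a 50% methylated CMV promoter were seeded at 20 000 cells/well. They were exposed to compound (3.2–10 µM range) or DMSO for 24 h, then luciferase was quantified by One-Glo luminescence. Result is fold induction over DMSO control. Mean of three experiments with standard error.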

[6] = biological target: DNA (cytosine-5)-methyltransferase 3B (Homo sapiens) (UniProt Q9UBC3); experiment: Inhibition of human DNMT3B in human KG-1 cells expressing cmv-firefly luciferase assessed as increase in luminescence at 5 uM incubated for 24 hrs by luciferase reporter gene assay relative to control; format: cell-based
Outline: as §1

HCT-116 = experiment: Cytotoxicity against human HCT-116 cells assessed as reduction in cell viability measured after 72 hrs by APTlite one step luminescence assay; format: functional, cell-based; settings: HCT-116, 72 h
Outline: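 KG-1 cells were seeded at 2x10^4 cells/ml in RPMI-1640 with 15% FCS, and HCT116 cells at 1.5x10^4 cells/ml in MEM with HEPES, L-glutamine and 10% FCS, at 37 °C, 5% CO2. Compound was given at 3.2x10-9 to 1x10-5 M on day 0 and again on days 2 and 3. ATP-luminescence read-out on day 4. EC50 is the concentration giving 50% viability loss versus untreated cells. Mean of at least two independent experiments run in duplicate.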

Sequence of DNA (cytosine-5)-methyltransferase 3A (Homo sapiens) (Q9Y6K1 whole entry, looked up, the tested form may be a part): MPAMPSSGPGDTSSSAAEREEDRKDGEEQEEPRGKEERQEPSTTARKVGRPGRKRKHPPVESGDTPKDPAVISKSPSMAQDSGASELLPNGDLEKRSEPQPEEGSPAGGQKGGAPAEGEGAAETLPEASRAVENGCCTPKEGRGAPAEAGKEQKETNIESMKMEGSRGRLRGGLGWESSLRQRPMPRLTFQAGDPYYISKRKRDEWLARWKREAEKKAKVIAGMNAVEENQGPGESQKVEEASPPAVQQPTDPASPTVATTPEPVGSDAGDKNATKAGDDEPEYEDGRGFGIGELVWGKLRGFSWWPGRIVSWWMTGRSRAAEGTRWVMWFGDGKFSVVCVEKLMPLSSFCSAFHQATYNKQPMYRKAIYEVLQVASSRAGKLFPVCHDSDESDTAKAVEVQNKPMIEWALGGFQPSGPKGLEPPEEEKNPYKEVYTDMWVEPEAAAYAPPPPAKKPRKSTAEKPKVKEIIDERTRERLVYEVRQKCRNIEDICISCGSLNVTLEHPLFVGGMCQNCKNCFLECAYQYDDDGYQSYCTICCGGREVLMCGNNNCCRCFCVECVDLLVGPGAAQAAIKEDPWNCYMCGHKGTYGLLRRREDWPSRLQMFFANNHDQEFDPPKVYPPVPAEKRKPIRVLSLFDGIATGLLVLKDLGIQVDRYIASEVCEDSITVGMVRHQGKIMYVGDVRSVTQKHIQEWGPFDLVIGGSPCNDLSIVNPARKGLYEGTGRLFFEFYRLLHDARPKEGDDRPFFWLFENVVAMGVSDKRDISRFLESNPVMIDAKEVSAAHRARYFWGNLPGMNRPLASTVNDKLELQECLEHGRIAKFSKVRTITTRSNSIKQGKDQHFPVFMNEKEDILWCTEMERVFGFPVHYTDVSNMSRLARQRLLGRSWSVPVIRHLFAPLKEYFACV

O=C1c2ccccc2OC(c2ccccc2)C1[N+](=O)[O-] (trans isomer)
EC50 [1]: Not Active | inhibition [2]: 0%

COc1ccc([N+](=O)[O-])c([C@H]2Oc3ccccc3C(=O)[C@]2(I)[N+](=O)[O-])c1 (racemic)
inhibition [3]: inactive | EC50 ([1]; read-out: EC50): 2 µM | half-life at 1000 µM [4]: > 15 h

O=C1c2ccccc2OC(c2ccccc2[N+](=O)[O-])C1(I)[N+](=O)[O-] (racemic)
inhibition [3]: inactive | EC50 ([1]; read-out: EC50): 2.8 µM | half-life at 1000 µM [4]: > 15 h

COc1ccc([N+](=O)[O-])c(C2Oc3ccccc3C(=O)C2(Cl)[N+](=O)[O-])c1 (stereo not given)
inhibition [3]: inactive | EC50 ([1]; read-out: EC50): 4.4 µM | half-life at 1000 µM [4]: 3.4 h

COc1ccc([N+](=O)[O-])c([C@H]2Oc3ccccc3C(=O)[C@@]2(Br)[N+](=O)[O-])c1 (racemic)
EC50 (KG-1): 18.6 µM | Activity [5]: Dose-dependent effect | EC50 ([1]; read-out: EC50): 4.7 µM

O=C1c2ccccc2OC(c2ccccc2)C1(Br)[N+](=O)[O-] (stereo not given)
inhibition [3]: inactive | EC50 ([1]; read-out: EC50): 6.7 µM

O=C1c2ccccc2OC(c2ccccc2[N+](=O)[O-])C1[N+](=O)[O-] (stereo not given)
EC50 [1]: Not Active | inhibition [2]: 0%

O=C1c2ccccc2OC(c2ccccc2[N+](=O)[O-])C1(Cl)[N+](=O)[O-] (stereo not given)
inhibition [3]: inactive | fold change (FC) [6]: 2 | EC50 ([1]; read-out: EC50): 4.4 µM | half-life at 1000 µM [4]: 1 h

O=C1c2ccccc2O[C@H](c2ccccc2[N+](=O)[O-])[C@@]1(Br)[N+](=O)[O-] (racemic)
EC50 (KG-1): 13 µM | fold change (FC) [6]: 6.1 | Activity [5]: Dose-dependent effect | EC50 (HCT-116): 10.7 µM | EC50 ([1]; read-out: EC50): 3.2 µM | half-life at 1000 µM [4]: 1.7 h

CC1([N+](=O)[O-])C(=O)c2ccccc2OC1c1ccccc1[N+](=O)[O-] (stereo not given)
inhibition [3]: inactive | EC50 ([1]; read-out: EC50): > 40 µM

O=C1c2ccccc2O[C@H](c2ccccc2F)[C@@]1(Br)[N+](=O)[O-] (racemic)
inhibition [3]: inactive | EC50 ([1]; read-out: EC50): 5.7 µM

O=C1c2ccccc2O[C@H](c2ccccc2[N+](=O)[O-])[C@]1(Br)[N+](=O)[O-] (racemic)
EC50 (KG-1): 5.3 µM | fold change (FC) [6]: 8.8 | Activity [5]: Dose-dependent effect | EC50 (HCT-116): 12.4 µM | EC50 ([1]; read-out: EC50): 5.1 µM | half-life at 1000 µM [4]: 0.7 h

COc1ccc([N+](=O)[O-])c(C2Oc3ccccc3C(=O)C2[N+](=O)[O-])c1 (stereo not given)
EC50 [1]: Not Active | inhibition [2]: 0%

COc1ccc([N+](=O)[O-])c([C@H]2Oc3ccccc3C(=O)[C@]2(Br)[N+](=O)[O-])c1 (racemic)
EC50 (KG-1): 12.9 µM | Activity [5]: Dose-dependent effect | EC50 (HCT-116): 8.1 µM | EC50 ([1]; read-out: EC50): 5.3 µM | half-life at 1000 µM [4]: 7 h
